These results are taken from ChEMBL document CHEMBL1143884, “Pyrimidine-based inhibitors of CaMKIIdelta” (Bioorg Med Chem Lett, 2008).

pIC50: −log10 of the molar value.

Assay [1] deals with T1, Calcium/calmodulin-dependent protein kinase type II subunit delta (Homo sapiens, UniProt Q13557). The assay is described as follows: Inhibition of cloned CaMK2delta. Summed up:
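Radiometric filter-binding assay. Recombinant CaMKIIδ in 50 mM PIPES pH 7, 0.2 mg/ml BSA, 1 mM DTT, preincubated with inhibitor. Reaction started with buffer containing MgCl2, ATP, CaCl2, calmodulin, [His5]Autocamtide-2 substrate and [γ-33P]ATP, run 3 min at RT. Stopped on P81 phosphocellulose filter, washed with 1% phosphoric acid, counted by scintillation.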

The target of assay [2] is T1, Calcium/calmodulin-dependent protein kinase type II subunit delta. Put plainly: Inhibition of CaMK2delta-mediated vimentin phosphorylation in human HL2 cells after 1 hr by ELISA. Format: cell-based. Summed up: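 HL-2 cells preincubated 1 h at 37 °C with inhibitor at increasing concentrations, then CaMKII activated with ionomycin for 15 min at 37 °C. Cells lysed in ice-cold lysis buffer and frozen at −80 °C before read-out.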

Assay [3] shares this target. Put plainly: Inhibition of CaMK2delta-mediated vimentin phosphorylation in human HL2 cells at 5 uM after 1 hr by ELISA. The format is cell-based. (An ELISA detects its analyte on a solid surface through an enzyme-linked reagent.)

One may read the pIC50 as −log10 of the IC50, conventionally taken in molar units. Broadly, the inhibition is the relative decrease from the control value, in per cent.

T1 sequence (Q13557 whole entry): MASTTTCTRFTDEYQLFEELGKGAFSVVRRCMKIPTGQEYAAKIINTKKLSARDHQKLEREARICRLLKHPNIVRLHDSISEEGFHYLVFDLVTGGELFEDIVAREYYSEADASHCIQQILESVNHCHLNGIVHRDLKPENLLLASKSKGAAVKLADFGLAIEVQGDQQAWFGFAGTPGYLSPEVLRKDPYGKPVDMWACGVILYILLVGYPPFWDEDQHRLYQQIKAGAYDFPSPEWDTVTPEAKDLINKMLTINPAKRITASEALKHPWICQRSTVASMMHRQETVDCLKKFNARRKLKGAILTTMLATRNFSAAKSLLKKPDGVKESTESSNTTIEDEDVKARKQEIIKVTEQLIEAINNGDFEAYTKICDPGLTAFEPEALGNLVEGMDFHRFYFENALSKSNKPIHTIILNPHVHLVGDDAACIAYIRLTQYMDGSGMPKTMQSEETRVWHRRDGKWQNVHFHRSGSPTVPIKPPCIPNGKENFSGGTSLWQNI

Regarding `COC(=O)c1ccc(-c2ccnc(Nc3ccnc(N[C@@H](C)c4ccccc4)c3)n2)cc1`, the pIC50 in assay [1] was 5.77.

Regarding `NCCNc1cccc(-c2ccnc(Nc3cccc(Cl)c3)n2)c1`, the values for the pIC50 in assay [1] and in assay [2] were 7.92 and 6.96, respectively.

Take `O=C(O)Cc1ccc(-c2ccnc(Nc3ccccc3)n2)cc1`: in assay [1], the pIC50 was less than 4.70.

For the compound `Nc1cccc(-c2ccnc(Nc3cccc(Cl)c3)n2)c1`, the pIC50 in assay [1] was 6.18.

Turning to `C[C@H](Nc1cc(Nc2nccc(-c3cccc(F)c3)n2)ccn1)c1ccccc1`, the pIC50 in assay [1] was 5.89.

On to `O=C(NO)c1ccc(-c2ccnc(Nc3ccccc3)n2)cc1`, for which the pIC50 in assay [1] is 6.54. Moreover, in assay [3], the inhibition came to 90%.

In the case of `Clc1cccc(Nc2nccc(-c3cccc(N4CCNCC4)c3)n2)c1`, the figures for the pIC50 in assay [1] and in assay [2] were 8.05 and 6.49, respectively.

For the compound `O=C(O)c1ccc(-c2ccnc(Nc3ccccc3)n2)cc1`, in assay [1], the pIC50 is 7.19. The inhibition in assay [3] amounted to 0%.

As for `CNC(=O)c1ccc(-c2ccnc(Nc3ccccc3)n2)cc1`, the pIC50 in assay [1] is less than 4.70.

For `c1ccc(Nc2nccc(-c3ccc(-c4nnn[nH]4)cc3)n2)cc1`, the pIC50 in assay [1] is 6.11. In addition, the inhibition in assay [3] was 0%.

For the compound `C[C@H](Nc1cc(Nc2nccc(-c3ccc(-c4nnn[nH]4)cc3)n2)ccn1)c1ccccc1`, in assay [1], the pIC50 was 5.65.

For the compound `C[C@H](Nc1cc(Nc2nccc(-c3ccc(Cl)cc3)n2)ccn1)c1ccccc1`, in assay [1], the pIC50 was 5.54.

Consider `C[C@H](Nc1cc(Nc2nccc(-c3cccc(-c4ccccc4)c3)n2)ccn1)c1ccccc1`, for which the pIC50 in assay [1] is 5.50.

With `O=C(O)c1ccc(-c2ccnc(Nc3ccncc3)n2)cc1`, the pIC50 in assay [1] was 6.41.

For the compound `CNC(=O)c1ccc(-c2ccnc(Nc3ccnc(N[C@@H](C)c4ccccc4)c3)n2)cc1`, the pIC50 in assay [1] was 6.14.

`Nc1cc(Nc2nccc(-c3ccc(C(=O)O)cc3)n2)ccn1`: the pIC50 in assay [1] is 7.18.

Consider `C[C@H](Nc1cc(Nc2nccc(-c3ccc(C(=O)NO)cc3)n2)ccn1)c1ccccc1`, for which the pIC50 in assay [1] is 6.77.

Turning to `O=C(O)c1ccc(-c2ccnc(Nc3cccc(Cl)c3)n2)cc1`, the pIC50 in assay [1] is 7.38. Further, in assay [3], the inhibition is 0%.

Regarding `C[C@H](Nc1cc(Nc2nccc(-c3ccc(C(=O)O)cc3)n2)ccn1)c1ccccc1`, the pIC50 in assay [1] is 6.68.

For the compound `Cc1cccc(-c2ccnc(Nc3ccnc(N[C@@H](C)c4ccccc4)c3)n2)c1`, in assay [1], the pIC50 is 6.04.

`C[C@H](Nc1cc(Nc2nccc(-c3ccc(N(C)C)cc3)n2)ccn1)c1ccccc1`: the pIC50 in assay [1] is 5.65.

In the case of `C[C@H](Nc1cc(Nc2nccc(-c3ccc(CC(=O)O)cc3)n2)ccn1)c1ccccc1`, in assay [1], the pIC50 is 5.47.

For the compound `Clc1cccc(Nc2nccc(-c3cccc(N4CCCCC4)c3)n2)c1`, the pIC50 in assay [1] is 6.03.

Regarding `COC(=O)c1ccc(-c2ccnc(Nc3ccccc3)n2)cc1`, in assay [1], the pIC50 was less than 4.70. Also, the inhibition in assay [3] was found to be 0%.

Consider `C[C@H](Nc1cc(Nc2nccc(-c3cccc(C(=O)O)c3)n2)ccn1)c1ccccc1`, for which the pIC50 in assay [1] is 4.89.

In the case of `Clc1cccc(Nc2nccc(-c3cccc(N4CCOCC4)c3)n2)c1`, the pIC50 in assay [1] is 6.62.
